The record followed here is ChEMBL document CHEMBL2157871, “Identification of a novel and orally available benzimidazole derivative as an NPY Y5 receptor antagonist with in vivo efficacy” (Bioorg Med Chem Lett, 2012).

In series [1] the target is Cytochrome P450 2D6 (Homo sapiens, UniProt P10635). Description: Inhibition of CYP2D6. Type of series: ADME.
Series [2] in a line: Kinetic solubility of the compound in 1%DMSO at pH 6.8. It is filed as physicochemical. Particulars: read-out: Kinetic_solubility. In short, it runs like this:
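Kinetic solubility measured at pH 6.8 from a 1% DMSO solution.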

Series [3] is described as follows: Metabolic stability in human liver microsomes assessed as compound remaining after 30 mins. Type of series: ADME, Microsome. Particulars: read-out: Stability. The essentials: (§1)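 Human or rat liver microsomes incubated with compound for 30 min. Result given as percent of parent compound remaining.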
Series [4] concerns the target T1, Cytochrome P450 1A2 (Homo sapiens, UniProt P05177).
T1 sequence (P05177 whole entry): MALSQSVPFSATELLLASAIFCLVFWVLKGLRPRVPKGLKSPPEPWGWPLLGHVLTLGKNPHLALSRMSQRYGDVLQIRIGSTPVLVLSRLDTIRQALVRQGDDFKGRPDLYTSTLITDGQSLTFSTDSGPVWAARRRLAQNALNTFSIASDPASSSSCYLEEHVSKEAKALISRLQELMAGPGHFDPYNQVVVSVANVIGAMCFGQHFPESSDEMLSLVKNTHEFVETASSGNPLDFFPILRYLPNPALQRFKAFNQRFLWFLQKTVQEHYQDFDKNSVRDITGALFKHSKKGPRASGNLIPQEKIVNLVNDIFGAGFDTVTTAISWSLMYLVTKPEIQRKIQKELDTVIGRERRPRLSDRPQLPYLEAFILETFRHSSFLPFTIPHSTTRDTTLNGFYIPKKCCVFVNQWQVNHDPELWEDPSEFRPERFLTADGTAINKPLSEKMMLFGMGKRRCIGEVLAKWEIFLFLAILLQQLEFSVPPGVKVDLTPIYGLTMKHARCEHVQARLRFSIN
Kind of series: Inhibition of CYP1A2. It is filed as ADME.

Series [5] has as its target T2, Neuropeptide Y receptor type 5 (Mus musculus, UniProt O70342).
T2 sequence (O70342 whole entry): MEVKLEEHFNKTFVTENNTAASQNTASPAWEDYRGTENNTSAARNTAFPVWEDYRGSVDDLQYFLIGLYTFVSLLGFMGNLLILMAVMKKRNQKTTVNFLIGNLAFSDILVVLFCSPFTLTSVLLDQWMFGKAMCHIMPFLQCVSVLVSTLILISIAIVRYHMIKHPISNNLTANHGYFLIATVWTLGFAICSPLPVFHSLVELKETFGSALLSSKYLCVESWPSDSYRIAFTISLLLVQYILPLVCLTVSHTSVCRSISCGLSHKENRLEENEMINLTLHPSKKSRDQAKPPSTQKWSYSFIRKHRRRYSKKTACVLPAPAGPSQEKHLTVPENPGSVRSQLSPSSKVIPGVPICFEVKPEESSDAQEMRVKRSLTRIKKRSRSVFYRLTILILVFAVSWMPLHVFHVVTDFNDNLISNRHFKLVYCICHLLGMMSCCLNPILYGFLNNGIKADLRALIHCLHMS
Description: Displacement of [125I]PYY from mouse NPY Y5 receptor. The essentials:
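Competition binding at mouse NPY Y5 receptors with 125I-PYY as ligand. IC50 is the concentration giving 50% inhibition of total specific binding, taken as the mean of two or more independent assays.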

Series [6] in a line: Metabolic stability in rat liver microsomes assessed as compound remaining after 30 mins. It is filed as ADME, Microsome. Conditions: read-out: Stability. In short, it runs like this:
as §1
For orientation: Liver microsomes are a subcellular fraction often used to study metabolism.

The target in series [7] is Cytochrome P450 2C9 (Homo sapiens, UniProt P11712). Description: Inhibition of CYP2C9. Type of series: ADME.
The target in series [8] is Cytochrome P450 2C19 (Homo sapiens, UniProt P33261). Description: Inhibition of CYP2C19. It is filed as ADME.
Series [9] addresses Cytochrome P450 3A4 (Homo sapiens, UniProt P08684). Description: Inhibition of CYP3A4. Type of series: ADME.

SMILES strings stand for the structures.

Cytochrome P450 2D6, sequence (P10635 whole entry): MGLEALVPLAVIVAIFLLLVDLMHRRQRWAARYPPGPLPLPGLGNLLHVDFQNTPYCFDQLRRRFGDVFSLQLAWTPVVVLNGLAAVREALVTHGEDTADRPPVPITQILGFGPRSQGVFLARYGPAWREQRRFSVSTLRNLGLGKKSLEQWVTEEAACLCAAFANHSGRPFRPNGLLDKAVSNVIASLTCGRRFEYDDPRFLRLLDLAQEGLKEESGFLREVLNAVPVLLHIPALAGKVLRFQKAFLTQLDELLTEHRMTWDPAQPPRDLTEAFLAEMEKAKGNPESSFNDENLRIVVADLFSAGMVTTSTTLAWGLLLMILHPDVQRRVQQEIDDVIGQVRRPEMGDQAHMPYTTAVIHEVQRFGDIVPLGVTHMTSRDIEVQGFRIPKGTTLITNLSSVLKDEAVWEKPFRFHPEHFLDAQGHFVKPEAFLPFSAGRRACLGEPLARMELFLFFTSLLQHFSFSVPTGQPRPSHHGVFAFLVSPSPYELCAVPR
Cytochrome P450 2C19, sequence (P33261 whole entry): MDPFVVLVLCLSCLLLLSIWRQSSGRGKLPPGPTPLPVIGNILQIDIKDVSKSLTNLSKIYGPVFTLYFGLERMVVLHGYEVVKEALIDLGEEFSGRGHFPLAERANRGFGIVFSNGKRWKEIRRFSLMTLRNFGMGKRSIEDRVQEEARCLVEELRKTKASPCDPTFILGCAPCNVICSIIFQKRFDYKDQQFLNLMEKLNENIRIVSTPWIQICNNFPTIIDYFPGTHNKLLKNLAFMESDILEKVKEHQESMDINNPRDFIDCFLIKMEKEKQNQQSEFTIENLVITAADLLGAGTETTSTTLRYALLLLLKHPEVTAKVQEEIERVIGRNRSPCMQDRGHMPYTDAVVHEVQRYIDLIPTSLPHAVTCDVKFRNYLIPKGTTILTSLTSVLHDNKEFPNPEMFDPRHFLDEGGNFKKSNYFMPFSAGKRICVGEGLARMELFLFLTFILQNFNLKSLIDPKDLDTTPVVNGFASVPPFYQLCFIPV
Cytochrome P450 2C9, sequence (P11712 whole entry): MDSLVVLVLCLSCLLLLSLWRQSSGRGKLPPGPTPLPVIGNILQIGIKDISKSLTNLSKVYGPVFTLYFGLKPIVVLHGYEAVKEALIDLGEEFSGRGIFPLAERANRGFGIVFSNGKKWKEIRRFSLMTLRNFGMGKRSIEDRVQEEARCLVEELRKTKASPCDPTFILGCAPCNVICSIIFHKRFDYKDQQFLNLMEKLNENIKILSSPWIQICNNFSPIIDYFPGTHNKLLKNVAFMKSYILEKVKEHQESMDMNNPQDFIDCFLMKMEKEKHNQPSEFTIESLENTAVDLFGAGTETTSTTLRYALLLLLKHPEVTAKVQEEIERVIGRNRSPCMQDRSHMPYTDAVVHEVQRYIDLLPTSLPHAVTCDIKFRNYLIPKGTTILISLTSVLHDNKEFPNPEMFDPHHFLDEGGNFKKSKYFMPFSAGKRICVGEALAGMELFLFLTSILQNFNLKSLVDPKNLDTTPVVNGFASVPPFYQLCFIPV
Cytochrome P450 3A4, sequence (P08684 whole entry): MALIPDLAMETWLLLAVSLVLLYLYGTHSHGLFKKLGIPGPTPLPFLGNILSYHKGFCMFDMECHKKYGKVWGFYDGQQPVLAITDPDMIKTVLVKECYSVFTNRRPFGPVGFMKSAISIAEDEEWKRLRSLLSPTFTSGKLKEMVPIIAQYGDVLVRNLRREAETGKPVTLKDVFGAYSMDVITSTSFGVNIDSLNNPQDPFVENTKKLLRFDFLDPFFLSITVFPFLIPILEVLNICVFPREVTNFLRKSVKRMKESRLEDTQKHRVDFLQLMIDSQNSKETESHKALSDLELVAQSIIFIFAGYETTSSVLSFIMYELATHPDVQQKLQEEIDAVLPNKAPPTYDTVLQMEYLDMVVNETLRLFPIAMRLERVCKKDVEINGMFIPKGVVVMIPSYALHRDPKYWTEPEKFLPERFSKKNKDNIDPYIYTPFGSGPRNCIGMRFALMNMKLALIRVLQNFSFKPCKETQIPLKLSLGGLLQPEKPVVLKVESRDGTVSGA

With `CCCS(=O)(=O)c1ccc2nc(N3CCCC(c4ccccc4)C3)[nH]c2c1` (stereo not given), the INH was 13 µM in series [1]; above 20 µM in series [4]; 9.4 µM in series [7]; 12 µM in series [8]; 6.9 µM in series [9]. Further, the solubility kinetic in series [2] is 19.1 µM. For the same compound, the remaining at 0.5 h is 45.2% in series [3] and 2.2% in [6]. In series [5], the IC50 (commonly the concentration that gives 50% inhibition) was 0.29 nM.

Consider `CCS(=O)(=O)c1ccc2[nH]c(N3CCOC(c4ccc(OC)cc4)C3)nc2c1` (stereo not given), for which the INH in series [1], in [4], in series [7], in series [8] and in [9] was above 20 µM throughout. In addition, the solubility kinetic in [2] was above 50 µM. For the same compound, the remaining at 0.5 h in series [3] is 81%; in series [6], 48%. Also, in series [5], the IC50 was 3.03 nM.

Take `CCS(=O)(=O)c1ccc2[nH]c(N3CCOC(c4ccc(F)cc4)C3)nc2c1` (stereo not given): the INH in [1], in [4], in series [7], in series [8] and in [9] was above 20 µM each time. Also, in series [2], the solubility kinetic is above 50 µM. In addition, the remaining at 0.5 h in [3] stood at 92.4%; in [6], 87.1%. The compound further showed an IC50 in series [5] of 1.05 nM.

As to `CCCS(=O)(=O)c1ccc2nc(N3CCN(C)C(c4ccccc4)C3)[nH]c2c1` (stereo not given), the INH in series [1], in [4], in series [7], in series [8] and in series [9] was above 20 µM throughout. In addition, the solubility kinetic in series [2] was above 50 µM. For the same compound, the values for the remaining at 0.5 h in series [3] and in [6] were 21.9% and 21.1%, respectively. The IC50 in [5] was 4.99 nM.

For the compound `O=S(=O)(CC(F)(F)F)c1ccc2[nH]c(N3CCOC(c4ccccc4)C3)nc2c1` (stereo not given), the INH in [1] is above 20 µM; in series [4] it was above 20 µM; in series [7], above 20 µM; in series [8] it was above 20 µM; in [9] it was 15 µM. Further, the solubility kinetic in [2] is above 50 µM. Moreover, the remaining at 0.5 h was determined as 85% in [3] and 63.5% in series [6]. This compound also came in with an IC50 in series [5] of 0.21 nM.

As for `CCCS(=O)(=O)c1ccc2[nH]c(C3CN(c4ccccc4)CCO3)nc2c1` (stereo not given), the INH in series [1], in [4], in series [7], in series [8] and in series [9] was above 20 µM throughout. In addition, the solubility kinetic in series [2] was above 50 µM. Also, the remaining at 0.5 h amounted to 66.1% in [3] and 7.5% in series [6]. For the same compound, the IC50 in series [5] turned out to be 15.9 nM.

`CCCS(=O)(=O)c1ccc2[nH]c(C3CCOC(c4ccccc4)C3)nc2c1` (mixture of isomers): the INH is above 20 µM in series [1]; above 20 µM in series [4]; above 20 µM in series [7]; 20 µM in series [8]; above 20 µM in series [9]. For the same compound, the solubility kinetic in series [2] is above 50 µM. In addition, the remaining at 0.5 h in series [3] was 65%; in [6], 74%. The compound further returned an IC50 in series [5] of 17.2 nM.

With `CC(C)S(=O)(=O)c1ccc2nc(N3CCOC(c4ccccc4)C3)[nH]c2c1` (stereo not given), the INH is above 20 µM in series [1]; 15 µM in series [4]; above 20 µM in series [7]; 19 µM in [8]; 16 µM in [9]. Moreover, the solubility kinetic in series [2] is above 50 µM. Besides, the remaining at 0.5 h in [3] turned out to be 87%; in series [6], 49.5%. In [5], this compound showed an IC50 of 1.33 nM.

For the compound `O=S(=O)(c1ccc2nc(N3CCOC(c4ccccc4)C3)[nH]c2c1)C(F)(F)F` (stereo not given), the INH in series [1] was 5.5 µM; in series [4], 17 µM; in series [7], 4.5 µM; in series [8], 1.7 µM; in [9], 2.3 µM. Further, the solubility kinetic in series [2] is 3.7 µM. Further, the results for the remaining at 0.5 h in [3] and in series [6] were 81.7% and 67.9%, respectively. For the same compound, the IC50 in series [5] is 0.73 nM.

Turning to `CCCS(=O)(=O)c1ccc2[nH]c(N3CCNC(c4ccccc4)C3)nc2c1` (stereo not given), the INH in series [1], in series [4], in [7], in series [8] and in series [9] was above 20 µM in each case. Besides, the solubility kinetic in series [2] was above 50 µM. For the same compound, the remaining at 0.5 h was 64.4% in series [3] and 44% in [6]. Moreover, the IC50 in [5] worked out at 6.82 nM.

For the compound `CCCS(=O)(=O)c1ccc2nc(C3CCC(=O)N(c4ccccc4)C3)[nH]c2c1` (stereo not given), the INH in [1], in series [4], in series [7], in [8] and in series [9] was above 20 µM throughout. For the same compound, the solubility kinetic in series [2] was above 50 µM. The remaining at 0.5 h in series [3] was 81.1%; in series [6], 62%. Further, the IC50 in series [5] was 193 nM.

Consider `CCCS(=O)(=O)c1ccc2[nH]c(N3CCC(c4ccccc4)C3)nc2c1` (stereo not given), for which the INH is above 20 µM in series [1]; above 20 µM in series [4]; 17 µM in series [7]; above 20 µM in series [8]; 14 µM in series [9]. Besides, in [2], the solubility kinetic is 15.4 µM. The remaining at 0.5 h in series [3] came to 74.9%; in [6], 19.2%. The half-maximal inhibitory concentration (IC50) in [5] stood at 1.01 nM.

`CC(C)(C)S(=O)(=O)N[C@H]1CC[C@H](C(=O)Nc2ccc(C(F)(F)F)cn2)CC1` [VELNEPERIT]: the solubility kinetic in series [2] is 1.6 µg/mL. The compound also had a half-maximal inhibitory concentration (IC50) in [5] of 4.6 nM.

With `CCS(=O)(=O)c1ccc2[nH]c(N3CCOC(c4ccc(C)cc4)C3)nc2c1` (stereo not given), the INH in series [1] is above 20 µM; in series [4], above 20 µM; in series [7] it was above 20 µM; in series [8] it was 17 µM; in series [9] it was above 20 µM. In addition, in series [2], the solubility kinetic amounted to 21.6 µM. The remaining at 0.5 h in [3] worked out at 87.8%; in [6], 34%. The IC50 in series [5] was 0.8 nM.

Regarding `CCCS(=O)(=O)c1ccc2nc(N3CCOC(c4ccccc4)C3)[nH]c2c1` (stereo not given), the INH in series [1] was above 20 µM; in series [4], above 20 µM; in series [7], above 20 µM; in series [8] it was 19 µM; in series [9] it was above 20 µM. For the same compound, in [2], the solubility kinetic is above 50 µM. In addition, the remaining at 0.5 h in [3] amounted to 77.9%; in [6], 45.9%. The IC50 in series [5] amounted to 0.6 nM.

In the case of `CC(C)CS(=O)(=O)c1ccc2[nH]c(N3CCOC(c4ccccc4)C3)nc2c1` (stereo not given), the INH is above 20 µM in [1]; above 20 µM in [4]; 17 µM in series [7]; above 20 µM in series [8]; 9.3 µM in series [9]. In addition, in series [2], the solubility kinetic amounted to 43.2 µM. Also, the remaining at 0.5 h in [3] is 55.1%; in series [6] it was 2.4%. Moreover, the IC50 in series [5] stood at 0.28 nM.

Take `CC(C)(C)S(=O)(=O)c1ccc2[nH]c(N3CCOC(c4ccccc4)C3)nc2c1` (stereo not given): the INH was above 20 µM in [1]; above 20 µM in series [4]; above 20 µM in series [7]; above 20 µM in [8]; 14 µM in series [9]. Besides, the solubility kinetic in series [2] was 10.7 µM. The remaining at 0.5 h was found to be 78.5% in series [3] and 56.4% in [6]. The compound further came in with an IC50 in [5] of 4.27 nM.

On to `CC(C)(C(F)(F)F)S(=O)(=O)c1ccc2nc(N3CCOC(c4ccccc4)C3)[nH]c2c1` (stereo not given), for which the INH is 18 µM in series [1]; 18 µM in series [4]; 11 µM in [7]; 17 µM in series [8]; 8.2 µM in series [9]. The solubility kinetic in series [2] amounted to 11.6 µM. In addition, the remaining at 0.5 h turned out to be 60.2% in series [3] and 37.8% in series [6]. In addition, in series [5], the IC50 was found to be 1.43 nM.
